This note sets out measurements from PubChem BioAssay.

Activity calls are given as the source filed them.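 The calls were made as follows, unless noted: active = inhibition above 20% together with a positive visual image hit; inconclusive = visual image hit but inhibition not above 20%; inactive = no visual image hit.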

The nature of experiment [1]: inhibitors of TNFa-induced NFkB p65 translocation, primary screen, imaging, HUVEC, MLSMR starter and 10KST1 sets (AID 438).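 Also: compound added about 3h40 before a 20 min TNFalpha stimulation.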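 As to inhibition: signal is the nuclear over cytoplasmic p65 intensity ratio per well.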 Conditions: HUVEC TNFa-induced p65 nuclear translocation; cell count: measured here: nuclei count (cytotoxicity indicator), at 2.08 µM; inhibition: at 2 µM, stronger effect = higher value, 0% TNFa-plus-vehicle, 100% no-TNFa wells.
Experiment [2] is described as follows: endothelial E-selectin expression blockers – imaging, HUVEC, immunofluorescence, MLSMR starter and 10KST1 sets, primary screen (AID 487;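 active = visually confirmed hit in the image check and inhibition above 20%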;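 as to inhibition: signal is fraction of cell area covered by stained E-selectin grains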;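 as to nuclei count: 100% = median nuclei count of all wells on the same plate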). Conditions: HUVEC TNFalpha-induced E-selectin immunofluorescence imaging, at 2 µM; inhibition: stronger effect = higher value; nuclei count: measured here: cell number, toxicity.
A short description of experiment [3]: Primary imaging screen for DUSP6 inhibitors that restore phospho-Erk in transfected HeLa cells, chemical complementation (AID 609;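 active = compounds giving at least 50% inhibition in the cell-based MKP-3 phosphatase rescue imaging test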;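 as to inhibition: phospho-Erk level distribution per well compared with pooled transfected vehicle control wells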). Conditions: HeLa MKP-3 transfected, phospho-Erk imaging KS statistic, at 10 µM, cells stimulated with TPA for 15 min.
In experiment [4] the target is Dual specificity protein phosphatase 6 (Homo sapiens) (UniProt Q16828). The experiment is described as above. Conditions: HeLa MKP-3 transfected, phospho-Erk imaging KS statistic; at 10 µM; stronger effect = higher value; cells stimulated with TPA for 15 min.
Dual specificity protein phosphatase 6 (Homo sapiens), sequence (Q16828 whole entry, looked up): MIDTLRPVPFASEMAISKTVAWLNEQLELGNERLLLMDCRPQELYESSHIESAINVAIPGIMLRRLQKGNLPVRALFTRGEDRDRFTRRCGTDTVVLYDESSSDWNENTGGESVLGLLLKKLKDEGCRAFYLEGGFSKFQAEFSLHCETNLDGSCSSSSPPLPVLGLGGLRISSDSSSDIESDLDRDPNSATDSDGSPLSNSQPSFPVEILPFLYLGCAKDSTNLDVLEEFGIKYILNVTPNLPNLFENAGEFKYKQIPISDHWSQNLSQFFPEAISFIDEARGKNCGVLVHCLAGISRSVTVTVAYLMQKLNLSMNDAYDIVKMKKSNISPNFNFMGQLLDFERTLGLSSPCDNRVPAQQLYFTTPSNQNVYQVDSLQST
Experiment [5] concerns the target Voltage-gated potassium channel subunit beta-2 (Rattus norvegicus) (UniProt P62483). In words: inhibitors of rat Kvbeta2 reductase activity – biochemical, NADPH fluorescence, primary screen (AID 622;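 active = fluorescence slope higher than the sample average by over 3 SD, cut at about -0.22 in these data, passing the limit was not always enough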;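 also: slope of raw intensity against log time taken from 70 to 1610 s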). Conditions: recombinant KvBeta, 4-cyanobenzaldehyde reduction, at 10 µM, stronger effect = higher value.
Experiment [6] has the same target. In words: enhancers of rat Kvbeta2 NADPH turnover – biochemical, NADPH fluorescence, primary screen (AID 623;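 active = NADPH fluorescence slope more negative than the mean of all samples by about 3 SD, 99.7% confidence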;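 also: fluorescence intensity change per second fitted from 20 to 320 s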). Conditions: Recombinant KvBeta, NADPH fluorescence decrease slope, 10 min; at 10 µM; stronger effect = lower value.
Experiment [7] deals with Alpha-2C adrenergic receptor (Homo sapiens) (UniProt P18825). Nature of the experiment: compounds altering alpha2C-coupled GIRK flux – cell-based, HEK293 alpha2C/GIRK1/2, thallium flux, primary screen (AID 624;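 active = fluorescence slope after compound addition differing from the mean of all screened samples at 99.7% confidence, in either direction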;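 also: slope of fluorescence ratio to pre-addition baseline per second over 15 to 24 s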). The settings on record: thallium flux BTC fluorescence, at 10 µM, actives lie on both sides.
Alpha-2C adrenergic receptor (Homo sapiens), sequence (P18825 whole entry, looked up): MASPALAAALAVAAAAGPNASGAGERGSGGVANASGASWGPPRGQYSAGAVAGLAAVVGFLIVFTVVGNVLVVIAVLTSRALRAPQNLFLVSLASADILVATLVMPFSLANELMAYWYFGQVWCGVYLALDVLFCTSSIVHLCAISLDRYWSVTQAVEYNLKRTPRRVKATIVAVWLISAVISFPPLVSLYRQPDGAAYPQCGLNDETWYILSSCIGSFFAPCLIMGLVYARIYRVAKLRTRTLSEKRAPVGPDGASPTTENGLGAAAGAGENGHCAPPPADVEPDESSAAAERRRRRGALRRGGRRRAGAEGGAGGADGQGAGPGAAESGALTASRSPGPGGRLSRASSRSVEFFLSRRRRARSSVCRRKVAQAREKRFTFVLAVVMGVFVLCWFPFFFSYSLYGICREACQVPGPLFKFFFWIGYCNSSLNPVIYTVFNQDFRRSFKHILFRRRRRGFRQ
A short description of experiment [8]: inhibitors of larval lipid processing in zebrafish, primary screen, whole organism, PED6 fluorescence, gall bladder and intestine (AID 686;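 active = a full or partial loss of lipid-probe fluorescence in the fish gall bladder, intestine or both, judged by eye; inactive = no fluorescence loss, or compound toxic to the fish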;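 also: larvae 5 to 7 days old with five fish per well; signal comes from phospholipase A2 cleavage of quenched PED6 carried via bile; overnight exposure to compound and PED6 before scoring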). Conditions: Zebrafish larvae PED6 lipid processing, fluorescence scoring; screened at 20 µM (by protocol). In a few lines:
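Test system – live zebrafish larvae aged 5-7 days, whole organism · Buffer or medium – E3 fish medium · Reagent – quenched phospholipase substrate PED6, 100 nM final, ingested by larvae · Doses – 20 µM single dose · Incubation – overnight compound and PED6 incubation · Technique – visual fluorescence microscopy scoring of gall bladder, gut · Read-out basis – visual per-well fluorescence inhibition score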

Experiment [9] can be described thus: loss of swimming-algae plug formation – whole organism, Chlamydomonas reinhardtii, WT vs cilia-less mutant, absorbance, 96-well, primary screen (AID 463189;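 active = inhibition at or above 50% relative to wild type and mutant plate controls; inactive = inhibition below 50%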;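 also: 0% = wild type cc124 cells in DMSO and 100% = ciliumless bld1 mutant cells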). Conditions: Chlamydomonas reinhardtii gravitaxis, OD600 absorbance, 2 days; at 10 µM; stronger effect = higher value.
Setting [10] is: measured here: cell density z-score.
Setting [11] is: measured here: nuclear c-Myc green intensity z-score.
Setting [12] is: measured here: nuclear pErk red intensity z-score, stronger effect = higher value.

A word on the inhibition: it is the drop in the measured response relative to a control, in per cent.

Voltage-gated potassium channel subunit beta-2 (Rattus norvegicus), sequence (P62483 whole entry, looked up): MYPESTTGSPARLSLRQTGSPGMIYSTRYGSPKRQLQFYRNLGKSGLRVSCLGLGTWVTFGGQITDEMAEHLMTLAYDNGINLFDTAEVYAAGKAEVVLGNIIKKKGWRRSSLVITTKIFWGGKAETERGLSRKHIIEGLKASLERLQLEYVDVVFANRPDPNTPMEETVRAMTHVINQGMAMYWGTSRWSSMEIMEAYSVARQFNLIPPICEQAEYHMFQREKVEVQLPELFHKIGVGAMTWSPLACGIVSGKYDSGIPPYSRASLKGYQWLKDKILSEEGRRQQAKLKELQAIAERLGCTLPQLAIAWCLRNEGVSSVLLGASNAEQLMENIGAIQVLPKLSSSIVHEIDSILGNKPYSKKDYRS

On to `COc1ccc2c(c1OC)C(=O)N1c3ccccc3C(=O)N(c3ccc(F)cc3)C21` (centres undefined), for which the cell count in experiment [1] came out at 409. The inhibition in [1] was -15.5% (inactive); in experiment [2], -44.4% (inactive); in experiment [4] it was -1.12% (inactive); in experiment [9] it was 6.22% (inactive). Further, the nuclei count in experiment [2] stood at 103%. The z-score in [3] (setting [10]) was -0.0624; in experiment [3] (setting [11]) it was -0.142; in [3] (setting [12]), 0.819. Besides, the fluorescence slope in experiment [5] is -0.305 (inactive). Moreover, the NADPH fluorescence slope in experiment [6] was -2.1e-05 (inactive). In experiment [7], the slope is 0.00563 (inactive). The compound was called inactive in experiment [8].

For the compound `COCCCn1c2nc3ccccc3nc2c2c(=O)n(CC3CCCO3)cnc21` (centres undefined), in experiment [1], the cell count was determined as 561. Further, the inhibition in experiment [1] was -24.2% (inactive); in experiment [2] it was -93.6% (inactive); in [4], 2.92% (inactive); in [9] it was 9.15% (inactive). For the same compound, the nuclei count in experiment [2] was 148%. Further, the z-score is 0.117 in experiment [3] (setting [10]), -0.113 in experiment [3] (setting [11]) and -0.0537 in experiment [3] (setting [12]). Further, the fluorescence slope in experiment [5] was -0.368 (inactive). In experiment [6], the NADPH fluorescence slope was -1.9e-05 (inactive). The slope in experiment [7] was 0.00353 (inactive). In addition, the outcome in experiment [8] was inactive.

Regarding `CNC(=O)c1cc2ccccc2o1`, in experiment [1], the cell count amounted to 323. In addition, the inhibition in experiment [1] is -23.3% (inactive); in experiment [2] it was -72.9% (inactive); in [4] it was -5.26% (inactive); in experiment [9], 32% (inactive). In experiment [2], this compound displayed a nuclei count of 132%. The z-score in experiment [3] (setting [10]) was -1.3; in experiment [3] (setting [11]), -0.443; in experiment [3] (setting [12]), -1.56. The fluorescence slope in [5] was -0.428 (inactive). Further, the NADPH fluorescence slope in [6] is -4.2e-05 (inactive). Further, the slope in experiment [7] is 0.00621 (inactive). Also, the result in experiment [8] was inactive.

Take `COc1ccc(CCNC2CC(C)N(C)CC2C)cc1OC` (centres undefined): the cell count in [1] is 549. Further, the inhibition in experiment [1] was -11.3% (inactive); in [2] it was -75.9% (inactive); in experiment [4], -0.608% (inactive); in experiment [9], 12.3% (inactive). For the same compound, the nuclei count in experiment [2] was 170%. Further, the z-score in [3] (setting [10]) was 0.099; in [3] (setting [11]), -0.11; in [3] (setting [12]) it was 2.07. The fluorescence slope in experiment [5] is -0.515 (inactive). In addition, the NADPH fluorescence slope in [6] was -3e-05 (inactive). Also, in experiment [7], the slope was 0.00466 (inactive). Moreover, in experiment [8], the compound was classed as inactive.

As for `COCc1cc(C)nc(N)c1C#N`, in experiment [1], the cell count came out at 606. Also, the inhibition is 5.8% (inactive) in [1], -20.1% (inactive) in experiment [2], 16.1% (inactive) in experiment [4] and -2% (inactive) in experiment [9]. In [2], this compound returned a nuclei count of 136%. Besides, the z-score in experiment [3] (setting [10]) is 0.714; in experiment [3] (setting [11]) it was -1.4; in experiment [3] (setting [12]) it was 1.43. Besides, the fluorescence slope in experiment [5] is -0.219 (inactive). For the same compound, the NADPH fluorescence slope in [6] was 9.7e-06 (inactive). Also, the slope in [7] is 0.00554 (inactive). Besides, in [8], the outcome was inactive.

As to `COC(=O)c1ccc(OC(=O)c2ccc(OC)c(OC)c2)c(OC)c1`, the cell count in experiment [1] came out at 601. In addition, the inhibition is -0.3% (inactive) in experiment [1], 2.2% (inactive) in experiment [2], 11.4% (inactive) in experiment [4] and 1.14% (inactive) in experiment [9]. In experiment [2], this compound yielded a nuclei count of 142%. Further, the z-score in [3] (setting [10]) is 0.251; in experiment [3] (setting [11]), -0.0242; in experiment [3] (setting [12]), -0.151. Moreover, the fluorescence slope in experiment [5] was -0.491 (inactive). Moreover, the NADPH fluorescence slope in experiment [6] is -0.000121 (inactive). Moreover, in [7], the slope was 0.00612 (inactive). Further, the call in experiment [8] was inactive.

`COC(=O)C(NC(C)=O)(Nc1ccccc1)C(=O)OC`: the cell count in [1] turned out to be 566. Also, the inhibition in [1] is -19.3% (inactive); in experiment [2], -259% (inactive); in experiment [4], 18.2% (inactive); in [9] it was 2.12% (inactive). This compound showed a nuclei count in experiment [2] of 191%. Moreover, the z-score in [3] (setting [10]) was 1.28; in experiment [3] (setting [11]), -1.78; in experiment [3] (setting [12]) it was -0.855. Moreover, in [5], the fluorescence slope was -0.532 (inactive). The NADPH fluorescence slope in experiment [6] was -6.4e-05 (inactive). Further, the slope in experiment [7] is 0.00504 (inactive). For the same compound, in experiment [8], the compound was called inactive.

In the case of `COc1ccc(-c2oc3ncn4nc(COc5ccccc5)nc4c3c2-c2ccc(OC)cc2)cc1`, the cell count in [1] was determined as 621. Moreover, the inhibition in experiment [1] was -7.9% (inactive); in [2] it was -75% (inactive); in experiment [4], -15% (inactive); in [9], -3.79% (inactive). The compound also registered a nuclei count in experiment [2] of 194%. For the same compound, the z-score in experiment [3] (setting [10]) was -0.444; in experiment [3] (setting [11]), -0.952; in [3] (setting [12]) it was -0.924. Besides, the fluorescence slope in experiment [5] is -0.327 (inactive). Moreover, the NADPH fluorescence slope in experiment [6] was -1.2e-05 (inactive). The slope in experiment [7] is 0.0133 (inactive). Also, the compound was called inactive in experiment [8].

`COc1cccc2c(=O)c(SC(F)(F)C(F)C(F)(F)F)c(C)[nH]c12` (centres undefined): the cell count in experiment [1] was determined as 311. Further, the inhibition in experiment [1] was -0.8% (inactive); in experiment [2], -14.2% (inactive); in experiment [4], -2.91% (inactive); in experiment [9] it was -12.2% (inactive). The nuclei count in experiment [2] is 105%. Further, the z-score was 0.112 in experiment [3] (setting [10]), 2.52 in experiment [3] (setting [11]) and -0.995 in experiment [3] (setting [12]). In experiment [5], the fluorescence slope was -0.393 (inactive). Also, the NADPH fluorescence slope in [6] was -3e-05 (inactive). The slope in [7] is 0.00581 (inactive). Besides, the compound was classed as inactive in [8].

In the case of `CCCCOC(=O)CSc1nc(N)c(C#N)c(-c2ccc(OC)cc2)c1C#N`, in [1], the cell count was 370. The inhibition in [1] was -0.4% (inactive); in [2], -58.5% (inactive); in [4] it was 3.66% (inactive); in [9], -17.4% (inactive). This compound also showed a nuclei count in experiment [2] of 99.4%. Also, the z-score in experiment [3] (setting [10]) is -2.23; in experiment [3] (setting [11]), 0.0198; in [3] (setting [12]) it was 1.46. The fluorescence slope in [5] was -0.52 (inactive). Moreover, in [6], the NADPH fluorescence slope is -6.6e-05 (inactive). In addition, the slope in experiment [7] was 0.00456 (inactive). Moreover, in [8], the compound was called inactive.

In the case of `COc1cccc(C2=CC(c3ccccc3)n3nnnc3N2)c1` (centres undefined), in [1], the cell count came to 586. The inhibition in experiment [1] is 22.3% (inactive); in [2] it was -12.1% (inactive); in [4], -7.01% (inactive); in [9], 22.4% (inactive). Moreover, the nuclei count in experiment [2] is 120%. For the same compound, the z-score in [3] (setting [10]) was 0.0896; in experiment [3] (setting [11]), 0.142; in experiment [3] (setting [12]), -0.691. Besides, in experiment [5], the fluorescence slope was -0.275 (inactive). Besides, the NADPH fluorescence slope in [6] is 1.9e-05 (inactive). The slope in experiment [7] was 0.00526 (inactive). For the same compound, in [8], the compound was classed as inactive.

For `C=C(c1ccc(OCCO)cc1)c1ccc(OCCO)cc1`, in experiment [1], the cell count amounted to 323. The inhibition in [1] was -11% (inactive); in experiment [2], -16.1% (inactive); in [4], 1.6e-07% (inactive); in [9] it was 13.7% (inactive). This compound registered a nuclei count in [2] of 129%. For the same compound, the z-score is 0.426 in experiment [3] (setting [10]), 0.397 in experiment [3] (setting [11]) and -0.652 in [3] (setting [12]). The fluorescence slope in experiment [5] was -0.405 (inactive). Also, in [6], the NADPH fluorescence slope was -0.000129 (inactive). Besides, the slope in experiment [7] was 0.00576 (inactive). Further, the result in [8] was inactive.

As to `Cc1c(C(=O)O)c(=S)sn1CCOc1ccccc1`, the cell count in [1] came out at 646. Moreover, the inhibition was -1.9% (inactive) in experiment [1], 16.3% (inactive) in experiment [2], 14% (inactive) in experiment [4] and 4.87% (inactive) in experiment [9]. Further, the nuclei count in [2] was determined as 159%. In addition, the z-score in experiment [3] (setting [10]) came to 0.114; in experiment [3] (setting [11]), 1.14; in experiment [3] (setting [12]), 0.102. In addition, the fluorescence slope in [5] was -0.256 (inactive). For the same compound, in [6], the NADPH fluorescence slope was 1.3e-05 (inactive). Moreover, the slope in experiment [7] was 0.00412 (inactive). For the same compound, the compound was called inactive in experiment [8].
